Here are results for 19 molecules from ChEMBL document CHEMBL3351231, “Structure and antimicrobial activity of phloroglucinol derivatives from Achyrocline satureioides” (2015).

A word on the MIC: it is the lowest concentration found to suppress growth.

In brackets after ≈: the same amount, converted by molar mass.

The test system of one test is Escherichia coli. Put plainly: Antimicrobial activity against Escherichia coli ATCC 35218 after 24 hrs by broth microdilution method. It counts as functional. The note with it: ATCC 35218, 24 h. The essentials: (§1)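 Strains kept at −80 °C in BHI broth with 20% glycerol and revived on BHI at 37 °C overnight. NCCLS standard broth microdilution with 1:2 serial dilutions from 1 to 128 μM and an inoculum of 1 × 10⁵ CFU/mL. Ampicillin and kanamycin served as controls.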
On the technique in general: In broth dilution the organism is exposed to a series of concentrations in liquid medium.

The test system of test [1] is Staphylococcus aureus. Put plainly: Antimicrobial activity against methicillin-resistant and vancomycin-intermediate Staphylococcus aureus NRS402 after 24 hrs by broth microdilution method. It is filed as functional. The note with it: NRS402, 24 h. The essentials:
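Broth microdilution per NCCLS standard; strain stored at -80 °C in BHI broth with 20% glycerol, revived on BHI at 37 °C overnight. […] Ampicillin and kanamycin included as controls.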

The test system of another test is Enterococcus faecalis. The test is described as follows: Antimicrobial activity against Enterococcus faecalis ATCC 29212 after 24 hrs by broth microdilution method. The note with it: ATCC 29212, 24 h. It is filed as functional. The essentials: as §1
In the next test the test system is Saccharomyces cerevisiae. Put plainly: Antimicrobial activity against Saccharomyces cerevisiae BY4741 after 24 hrs by broth microdilution method. It counts as functional. The note with it: BY4741, 24 h.
The subject of another test is Candida albicans. The test is described as follows: Antimicrobial activity against Candida albicans […] after 24 hrs by broth microdilution method. It counts as functional.
In another test the test system is Nakaseomyces glabratus. Put plainly: Antimicrobial activity against Candida glabrata ATCC 9984 after 24 hrs by broth microdilution method. As to conditions: ATCC 9984, 24 h. It counts as functional.
For test [2], the system named is Staphylococcus aureus. The test is described as follows: Antimicrobial activity against methicillin-sensitive Staphylococcus aureus ATCC 25923 after 24 hrs by broth microdilution method. The note with it: ATCC 25923, 24 h.

Turning to `COc1c(-c2ccccc2)oc2c(OC)c(O)cc(O)c2c1=O` [GNAPHALIIN], the MIC in the test with Escherichia coli, in the test with Staphylococcus aureus [1], in the test with Enterococcus faecalis, in the test with Saccharomyces cerevisiae, with Candida albicans and in the test on Nakaseomyces glabratus was more than 128 µM each time. This molecule also displayed an MIC in the test on Staphylococcus aureus [2] of more than 128 µM.
On to `C=C(C)[C@@H]1Cc2c(O)c(Cc3c(O)c(C)c(CC)oc3=O)c(O)c(C(=O)[C@@H](C)CC)c2O1`, for which the MIC is more than 128 µM with Escherichia coli; 64 µM (≈ 28.3 µg/mL) against Staphylococcus aureus [1]; 64 µM (≈ 28.3 µg/mL) in the test with Enterococcus faecalis; more than 128 µM against Saccharomyces cerevisiae; more than 128 µM against Candida albicans; more than 128 µM against Nakaseomyces glabratus. The minimum inhibitory concentration (MIC) in the test with Staphylococcus aureus [2] is 32 µM (≈ 14.2 µg/mL).
`CCc1oc(=O)c(Cc2c(O)c3c(c(C(=O)[C@@H](C)CC)c2O)OC(C)(C)C=C3)c(O)c1C`: the MIC against Escherichia coli was more than 128 µM; against Staphylococcus aureus [1], 64 µM (≈ 28.3 µg/mL); with Enterococcus faecalis it was more than 128 µM; against Saccharomyces cerevisiae, more than 128 µM; in the test with Candida albicans it was more than 128 µM; against Nakaseomyces glabratus, more than 128 µM. The minimum inhibitory concentration (MIC) in the test on Staphylococcus aureus [2] amounted to 64 µM (≈ 28.3 µg/mL).
Regarding `CC1(C)S[C@@H]2[C@H](NC(=O)[C@H](N)c3ccccc3)C(=O)N2[C@H]1C(=O)O` [AMPICILLIN], the MIC in the test on Escherichia coli is more than 128 µM; against Staphylococcus aureus [1], 120 µM (≈ 41.9 µg/mL); in the test on Enterococcus faecalis it was 8.8 µM (≈ 3.07 µg/mL); with Staphylococcus aureus [2], less than 1 µM.
Consider `CCc1oc(=O)c(Cc2c(O)c3c(c(C(=O)[C@@H](C)CC)c2O)OC(C)(C)CC3)c(O)c1C`, for which the MIC in the test with Escherichia coli, with Staphylococcus aureus [1], in the test on Enterococcus faecalis and with Staphylococcus aureus [2] was more than 128 µM in each case.
Regarding `CCc1oc(=O)c(Cc2c(O)c(CCC(C)C)c(O)c(C(=O)[C@@H](C)CC)c2O)c(O)c1C`, the MIC with Escherichia coli is more than 128 µM; against Staphylococcus aureus [1], 4 µM (≈ 1.79 µg/mL); in the test with Enterococcus faecalis, 32 µM (≈ 14.3 µg/mL); in the test on Staphylococcus aureus [2], 4 µM (≈ 1.79 µg/mL).
For `CCc1oc(=O)c(Cc2c(O)c(C(=O)[C@@H](C)CC)c3c(c2O)C2OC2C(C)(C)O3)c(O)c1C` (some centres not stated), the minimum inhibitory concentration (MIC) in the test with Escherichia coli, with Staphylococcus aureus [1], in the test on Enterococcus faecalis and against Staphylococcus aureus [2] was more than 128 µM throughout.
For `C=C(C)C(O)Cc1c(O)c(C(=O)[C@@H](C)CC)c2oc3c4c(c(C(=O)[C@@H](C)CC)c(O)c3c2c1O)OC(C)(C)C=C4` (some centres not stated), the MIC against Escherichia coli is more than 128 µM; against Staphylococcus aureus [1] it was 32 µM (≈ 17.6 µg/mL); against Enterococcus faecalis, 64 µM (≈ 35.2 µg/mL); in the test with Saccharomyces cerevisiae, more than 128 µM; against Candida albicans, more than 128 µM; against Nakaseomyces glabratus, more than 128 µM. For the same molecule, in the test on Staphylococcus aureus [2], the MIC was determined as 32 µM (≈ 17.6 µg/mL).
Regarding `CCc1oc(=O)c(Cc2c(O)c(C(=O)[C@@H](C)CC)c3c(c2OC)C=CC(C)(C)O3)c(OC)c1C`, the MIC in the test with Escherichia coli, with Staphylococcus aureus [1], against Enterococcus faecalis and against Staphylococcus aureus [2] was more than 128 µM in each case.
As to `CCc1oc(OC)c(Cc2c(O)c(C(=O)[C@@H](C)CC)c3c(c2OC)C=CC(C)(C)O3)c(=O)c1C`, the MIC against Escherichia coli, with Staphylococcus aureus [1], in the test on Enterococcus faecalis and against Staphylococcus aureus [2] was more than 128 µM in each case.
For `CCc1oc(OC)c(Cc2c(O)c3c(c(C(=O)[C@@H](C)CC)c2O)OC(C)(C)C=C3)c(=O)c1C`, the MIC in the test with Escherichia coli, against Staphylococcus aureus [1], against Enterococcus faecalis and in the test with Staphylococcus aureus [2] was more than 128 µM throughout.
`CCc1oc(=O)c(Cc2c(OC(C)=O)c3c(c(C(=O)[C@@H](C)CC)c2OC(C)=O)OC(C)(C)C=C3)c(OC(C)=O)c1C`: the MIC with Escherichia coli, against Staphylococcus aureus [1], against Enterococcus faecalis and in the test on Staphylococcus aureus [2] was more than 128 µM in each case.
For the molecule `CCc1oc(=O)c(Cc2c(O)c3c(c(C(=O)[C@@H](C)CC)c2O)OC(C)(C)[C@@H](O)C3)c(O)c1C`, the MIC in the test with Escherichia coli, against Staphylococcus aureus [1], with Enterococcus faecalis, against Saccharomyces cerevisiae, in the test with Candida albicans and against Nakaseomyces glabratus was more than 128 µM throughout. Besides, the MIC in the test with Staphylococcus aureus [2] is more than 128 µM.
Turning to `CCc1oc(=O)c(Cc2c(O)c(CC=C(C)C)c(O)c(C(=O)[C@@H](C)CC)c2O)c(O)c1C`, the MIC is more than 128 µM against Escherichia coli; 8 µM (≈ 3.56 µg/mL) in the test on Staphylococcus aureus [1]; 64 µM (≈ 28.4 µg/mL) with Enterococcus faecalis; more than 128 µM in the test on Saccharomyces cerevisiae; more than 128 µM with Candida albicans; more than 128 µM against Nakaseomyces glabratus. In addition, the MIC in the test on Staphylococcus aureus [2] was determined as 8 µM (≈ 3.56 µg/mL).
With `CCc1oc(=O)c(Cc2c(O)c3c(c(C(=O)[C@@H](C)CC)c2O)OC(C)(C)C(Br)=C3)c(O)c1C`, the MIC is more than 128 µM in the test on Escherichia coli, 8 µM (≈ 4.17 µg/mL) in the test with Staphylococcus aureus [1], more than 128 µM against Enterococcus faecalis and 16 µM (≈ 8.34 µg/mL) in the test with Staphylococcus aureus [2].
Turning to `CCc1[nH]c(=O)c(Cc2c(O)c3c(c(C(=O)[C@@H](C)CC)c2O)OC(C)(C)C=C3)c(O)c1C`, the minimum inhibitory concentration (MIC) with Escherichia coli was more than 128 µM; with Staphylococcus aureus [1], 32 µM (≈ 14.1 µg/mL); in the test on Enterococcus faecalis, more than 128 µM; with Staphylococcus aureus [2], 32 µM (≈ 14.1 µg/mL).
As for `CCc1oc(=O)c(Cc2c(O)c3c(c(C(=O)[C@@H](C)CC)c2O)OC(C(C)(C)O)C3)c(O)c1C` (some centres not stated), the minimum inhibitory concentration (MIC) in the test on Escherichia coli, in the test on Staphylococcus aureus [1], in the test on Enterococcus faecalis and against Staphylococcus aureus [2] was more than 128 µM throughout.
Regarding `C=C(C)C(O)Cc1c(O)c(C(=O)C(C)CC)c(O)c2c1oc1c(C(=O)C(C)CC)c(O)c(CC=C(C)C)c(O)c12` (configuration not stated) [ACHYROFURAN], the MIC is more than 128 µM against Escherichia coli; less than 1 µM against Staphylococcus aureus [1]; 2 µM (≈ 1.11 µg/mL) with Enterococcus faecalis; more than 128 µM against Saccharomyces cerevisiae; more than 128 µM in the test on Candida albicans; more than 128 µM against Nakaseomyces glabratus. In the test with Staphylococcus aureus [2], this molecule returned an MIC of less than 1 µM.
For `NC[C@H]1O[C@H](O[C@H]2[C@H](O)[C@@H](O[C@H]3O[C@H](CO)[C@@H](O)[C@H](N)[C@H]3O)[C@H](N)C[C@@H]2N)[C@H](O)[C@@H](O)[C@@H]1O` [KANAMYCIN], the MIC with Escherichia coli is more than 128 µM; against Staphylococcus aureus [1], 240 µM (≈ 116 µg/mL); with Enterococcus faecalis it was 360 µM (≈ 174 µg/mL); with Staphylococcus aureus [2], 2.8 µM (≈ 1.36 µg/mL).
